# Assay results collected from several papers.
# Protocols differ between the studies behind these lines.
# Target: Activin receptor type-1 (ACVR1, Homo sapiens, UniProt Q04771)
# Residues used in one study (Q04771 21-509): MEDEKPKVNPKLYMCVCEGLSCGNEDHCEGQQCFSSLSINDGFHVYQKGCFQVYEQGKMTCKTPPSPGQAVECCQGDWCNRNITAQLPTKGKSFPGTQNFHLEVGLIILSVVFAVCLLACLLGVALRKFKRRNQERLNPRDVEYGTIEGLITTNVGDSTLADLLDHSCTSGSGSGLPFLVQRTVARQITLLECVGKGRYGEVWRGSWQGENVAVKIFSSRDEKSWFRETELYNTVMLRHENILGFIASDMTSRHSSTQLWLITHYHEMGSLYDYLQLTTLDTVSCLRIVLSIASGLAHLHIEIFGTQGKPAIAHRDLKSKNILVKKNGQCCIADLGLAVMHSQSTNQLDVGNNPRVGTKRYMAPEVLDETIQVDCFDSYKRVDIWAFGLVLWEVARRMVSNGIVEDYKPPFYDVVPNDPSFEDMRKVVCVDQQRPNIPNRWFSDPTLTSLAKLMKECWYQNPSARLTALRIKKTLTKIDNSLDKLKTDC
Compound,test,setting,measurement,result
CN1CCN(C(=O)c2ccc(NC(=O)Nc3ccc(N(C)c4ccnc(Nc5ccc(CS(C)(=O)=O)cc5)n4)cc3)cc2)CC1,"binding, competition with immobilised ligand",1 µM,remaining binding,28%
C1=C/COCc2cc(ccc2OCCN2CCCC2)Nc2nccc(n2)-c2cccc(c2)COC/1,binding,0.1 µM,remaining binding,3.7%
CO[C@@H]1[C@H](N(C)C(=O)c2ccccc2)C[C@H]2O[C@]1(C)n1c3ccccc3c3c4c(c5c6ccccc6n2c5c31)C(=O)NC4,"enzyme activity, inhibitor",1 µM,inhibition,0%
CC(C)S(=O)(=O)c1ccc2nccc(Nc3ccc4sc(C5CCCC5)nc4c3)c2c1,"enzyme activity, inhibitor",1 µM,activity vs control,111%
COc1ccc2[nH]c3c4[nH]c5ccc(OC)cc5c4c4c(c3c2c1)C(=O)NC4=O,"binding, competition with immobilised ligand",1 µM,remaining binding,77%
CCCCC(=O)Nc1ccc(-c2ccc3ncn(CCC)c(=O)c3c2)cn1,"binding, competition with immobilised ligand",0.5 µM,remaining binding,100%
COc1ccc2oc(-c3ccc4nc(N)oc4c3)c/c(=N\c3ccccc3NC(=O)CCN)c2c1,binding,1 µM,remaining binding,104%
C=CC(=O)N1CCC([C@@H]2CCNc3c(C(N)=O)c(-c4ccc(Oc5ccccc5)cc4)nn32)CC1,cell-free assay,1 µM,inhibition,13%
